From ChEMBL document CHEMBL2176929, “Hepatoprotective iridoid glycosides from the roots of Rehmannia glutinosa” (J Nat Prod, 2012)

What was measured:
[1] = Hepatoprotective activity in human HL7702 cells assessed as inhibition of D-galactosamine-induced cell damage at 10 uM preincubated for 1 hr prior to D-galactosamine challenge measured after 24 hrs by MTT assay relative to untreated control; type: functional; settings: L02
Method in brief: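 HL-7702 cells, 2 × 10^4 per well in RPMI 1640 with 10% FCS and penicillin/streptomycin, precultured 24 h at 37 °C in 5% CO2. Pretreated 1 h with samples (10 μM) or bicyclol (10 μM, positive control) in fresh medium, then given 25 mM D-galactosamine for 24 h. Medium removed, 0.5 mg/mL MTT for 4 h, formazan dissolved in DMSO, OD read at 492 nm. Inhibition (%) calculated by formula. Mean ± SD, n = 3 (normal/control n = 6).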

L02 = test: Hepatoprotective activity in D-galactosamine-treated human HL7702 cells assessed as survival rate at 10 uM preincubated for 1 hr prior to D-galactosamine challenge measured after 24 hrs by MTT assay relative to normal cell; type: functional; settings: read-out: Survival
Method in brief: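 HL-7702 cells, 2 × 10^4 per well in RPMI 1640 with 10% fetal calf serum, penicillin and streptomycin, precultured 24 h at 37 °C, 5% CO2. Test samples added in fresh medium for 1 h, then 25 mM D-galactosamine for 24 h. MTT 0.5 mg/mL, 4 h; formazan dissolved in DMSO, OD at 492 nm. Bicyclol 10 μM positive control; means ± SD, n = 3.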

Bel-7402 = test: Cytotoxicity against human Bel7402 cells after 4 days by MTT assay; type: functional, cell-based; settings: Bel-7402, 96 h
A2780 = test: Cytotoxicity against human A2780 cells after 4 days by MTT assay; type: functional, cell-based; settings: A2780, 96 h
A549 = test: Cytotoxicity against human A549 cells after 4 days by MTT assay; type: functional, cell-based; settings: A549, 96 h
BGC-823 = test: Cytotoxicity against human BGC823 cells after 4 days by MTT assay; type: functional, cell-based; settings: BGC-823, 96 h
HCT-8 = test: Cytotoxicity against human HCT8 cells after 4 days by MTT assay; type: functional, cell-based; settings: HCT-8, 96 h

| Structure (SMILES) | inhibition at 10 µM [1] [%] | viability at 10 µM (L02) [%] | IC50 (Bel-7402) [µM] | IC50 (A2780) [µM] | IC50 (A549) [µM] | IC50 (BGC-823) [µM] | IC50 (HCT-8) [µM] |
| --- | --- | --- | --- | --- | --- | --- | --- |
| COC(=O)c1cc(OC)c2c(c1-c1c(CO)cc(OC)c3c1OCO3)OCO2 [BICYCLOL] | 16.7 | 63.6 | – | – | – | – | – |
| COc1cc(C(=O)O[C@@H]2C[C@](C)(O)[C@H]3[C@H](O[C@@H]4O[C@H](CO)[C@@H](O)[C@H](O)[C@H]4O)OC=C[C@H]32)ccc1O[C@@H]1O[C@H](CO)[C@@H](O)[C@H](O)[C@H]1O [REHMAGLUTOSIDE B] | – | – | > 10 | > 10 | > 10 | > 10 | > 10 |
| C[C@]1(O)C[C@@H](O)[C@@H]2C=CO[C@@H](O[C@@H]3O[C@H](CO[C@H]4C[C@H]5[C@@H]([C@@H](O[C@@H]6O[C@H](CO)[C@@H](O)[C@H](O)[C@H]6O)O4)[C@](C)(O)C[C@@H]5O)[C@@H](O)[C@H](O)[C@H]3O)[C@@H]21 [REHMAGLUTOSIDE J] | 25.2 | 67.3 | > 10 | > 10 | > 10 | > 10 | > 10 |
| COc1cc([C@@H]2Oc3c(O)cc(/C=C/C(=O)O[C@@H]4C[C@](C)(O)[C@H]5[C@H](O[C@@H]6O[C@H](CO)[C@@H](O)[C@H](O)[C@H]6O)OC=C[C@H]54)cc3[C@H]2CO)ccc1O [REHMAGLUTOSIDE E] | – | – | > 10 | > 10 | > 10 | > 10 | > 10 |
| C[C@]1(O)C[C@@H](OC(=O)/C=C/c2ccccc2)[C@@H]2C=CO[C@@H](O[C@@H]3O[C@H](CO)[C@@H](O)[C@H](O)[C@H]3O)[C@@H]21 [REHMAGLUTOSIDE A] | – | – | > 10 | > 10 | > 10 | > 10 | > 10 |
| CC(/C=C/[C@@]1(O)C(C)(C)CCC[C@@]1(C)O[C@@H]1O[C@H](CO)[C@@H](O)[C@H](O)[C@H]1O)=C\C(=O)O[C@@H]1C[C@](C)(O)[C@H]2[C@H](O[C@@H]3O[C@H](CO)[C@@H](O)[C@H](O)[C@H]3O)OC=C[C@H]21 [REHMAGLUTOSIDE I] | 28.2 | 68.6 | > 10 | > 10 | > 10 | > 10 | > 10 |
| CC(/C=C/[C@@]1(O)C(C)(C)CCC[C@@]1(C)O)=C\C(=O)O[C@@H]1C[C@](C)(O)[C@H]2[C@H](O[C@@H]3O[C@H](CO)[C@@H](O)[C@H](O)[C@H]3O)OC=C[C@H]21 [REHMAGLUTOSIDE F] | – | – | > 10 | > 10 | > 10 | > 10 | > 10 |
| C[C@]1(O)C[C@@H](O)[C@@H]2C=CO[C@@H](O[C@@H]3O[C@H](CO[C@@H]4C[C@H]5[C@@H]([C@@H](O[C@@H]6O[C@H](CO)[C@@H](O)[C@H](O)[C@H]6O)O4)[C@](C)(O)C[C@@H]5O)[C@@H](O)[C@H](O)[C@H]3O)[C@@H]21 [REHMAGLUTOSIDE K] | 35.5 | 71.8 | > 10 | > 10 | > 10 | > 10 | > 10 |
| CC(/C=C/[C@@]1(O)C(C)(C)C[C@H](O)C[C@@]1(C)O)=C\C(=O)O[C@@H]1C[C@](C)(O)[C@H]2[C@H](O[C@@H]3O[C@H](CO)[C@@H](O)[C@H](O)[C@H]3O)OC=C[C@H]21 [REHMAGLUTOSIDE G] | 38.7 | 73.2 | > 10 | > 10 | > 10 | > 10 | > 10 |
| CC(/C=C/[C@@]1(O)C(C)(C)CC[C@@H](O)[C@@]1(C)O)=C\C(=O)O[C@@H]1C[C@](C)(O)[C@H]2[C@H](O[C@@H]3O[C@H](CO)[C@@H](O)[C@H](O)[C@H]3O)OC=C[C@H]21 [REHMAGLUTOSIDE H] | – | – | > 10 | > 10 | > 10 | > 10 | > 10 |
| C[C@]1(O)C[C@@H](OC(=O)CCc2cc(O)ccn2)[C@@H]2C=CO[C@@H](O[C@@H]3O[C@H](CO)[C@@H](O)[C@H](O)[C@H]3O)[C@@H]21 [REHMAGLUTOSIDE D] | – | – | > 10 | > 10 | > 10 | > 10 | > 10 |
| COc1cc(C(=O)O[C@@H]2C[C@](C)(O)[C@H]3[C@H](O[C@@H]4O[C@H](CO)[C@@H](O)[C@H](O)[C@H]4O)OC=C[C@H]32)cc(OC)c1O[C@@H]1O[C@@H](C)[C@H](O)[C@@H](O)[C@H]1O [REHMAGLUTOSIDE C] | 33.6 | 71 | > 10 | > 10 | > 10 | > 10 | > 10 |
